The text below walks through data of ChEMBL document CHEMBL4480404, “Discovery of Lipophilic Bisphosphonates That Target Bacterial Cell Wall and Quinone Biosynthesis” (J Med Chem, 2019).

Structures are written as SMILES. In brackets after ≈: the same amount, converted by molar mass.

The subject of series [1] is Bacillus subtilis. Description: Antibacterial activity against Bacillus subtilis (Ehrenberg) Cohn ATCC 6051 in presence of 10% fetal bovine serum after 12 hrs. The class given is functional. The note with it: (Ehrenberg) Cohn ATCC 6051, 12 h, read-out: ED50 (the source's name). Put shortly:
(§1)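 Log-phase B. subtilis diluted 500-fold into LB containing 0%, 4% or 10% fetal bovine serum. Inhibitor threefold serially diluted across 12 wells from a 100 µM–1 mM start; incubated 12 h at 37 °C with 200 rpm shaking; growth inhibition by OD600.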

The nature of series [2]: Lipophilicity, log D of the compound at pH 7.4. The class given is physicochemical. The note with it: buffer.
Series [3] can be described thus: Growth inhibition of HEK293 cells after 24 hrs by MTT assay. The class given is cell-based. Conditions: human, read-out: ED50. Put shortly: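 HEK293 cells in DMEM (4.5 g/L glucose) with 10% FBS and 1% penicillin-streptomycin, seeded at 10⁵ cells/mL. Inhibitor from 10 mM stock diluted threefold across 10 wells; 37 °C for 24 or 96 h.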
For series [4], the system named is Bacillus subtilis. Description: Antibacterial activity against Bacillus subtilis (Ehrenberg) Cohn ATCC 6051 in absence of fetal bovine serum after 12 hrs. The class given is functional. Conditions: (Ehrenberg) Cohn ATCC 6051, 12 h, read-out: ED50 (the source's name). Put shortly:
as §1

Series [5] has as its system Bacillus subtilis. Nature of the series: Antibacterial activity against Bacillus subtilis (Ehrenberg) Cohn ATCC 6051 after 12 hrs. It is filed as functional. The note with it: (Ehrenberg) Cohn ATCC 6051, 12 h, read-out: ED50 (the source's name). Put shortly: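 Log-phase LB culture (grown to OD600 ~0.3, then diluted 500-fold) exposed to two-fold serial dilutions of inhibitor starting at 100 µM–1 mM across 12 wells; 37 °C, 200 rpm shaking, 12 h. OD600 read and ED50 fitted; duplicate or triplicate.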

Series [6] concerns Mycolicibacterium smegmatis. Description: Antibacterial activity against Mycobacterium smegmatis MC2 155 ATCC 700084 after 48 hrs. The class given is functional. Conditions: MC2 155 ATCC 700084, 48 h, read-out: ED50 (the source's name). Put shortly:
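Culture grown 36–48 h, diluted 1000-fold in Middlebrook 7H9 with 10% ADC, 0.5% glycerol, 0.05% Tween 80; inhibitors started at 100 µM–1 mM, threefold serial dilution across 10 wells; 37 °C, 200 rpm, 48 h; OD600 read-out.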

Series [7] deals with Staphylococcus aureus. Nature of the series: Antibacterial activity against Staphylococcus aureus Newman after 12 hrs. It is filed as functional. The note with it: read-out: ED50 (the source's name). Put shortly: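 Log-phase S. aureus culture in tryptic soy broth (OD600 ~0.3, then diluted 500-fold). Inhibitors two-fold serially diluted across 12 wells from a 100 µM–1 mM start; 37 °C, 200 rpm, 12 h; OD600 read for growth inhibition.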

The subject of series [8] is Candida albicans. Description: microbe, parasite or virus in culture. The class given is functional. The note with it: CAI-4, 12 h, read-out: ED50 (the source's name).
The test system of series [9] is Bacillus anthracis. Description: Antibacterial activity against Bacillus anthracis Sterne after 12 hrs. The note with it: read-out: ED50 (the source's name). It is filed as functional.
The nature of series [10]: Inhibition of Escherichia coli OPPS using IPP as substrate.
For series [11], the target named is T1, Farnesyl pyrophosphate synthase (Homo sapiens, UniProt P14324).
T1 sequence (P14324 whole entry): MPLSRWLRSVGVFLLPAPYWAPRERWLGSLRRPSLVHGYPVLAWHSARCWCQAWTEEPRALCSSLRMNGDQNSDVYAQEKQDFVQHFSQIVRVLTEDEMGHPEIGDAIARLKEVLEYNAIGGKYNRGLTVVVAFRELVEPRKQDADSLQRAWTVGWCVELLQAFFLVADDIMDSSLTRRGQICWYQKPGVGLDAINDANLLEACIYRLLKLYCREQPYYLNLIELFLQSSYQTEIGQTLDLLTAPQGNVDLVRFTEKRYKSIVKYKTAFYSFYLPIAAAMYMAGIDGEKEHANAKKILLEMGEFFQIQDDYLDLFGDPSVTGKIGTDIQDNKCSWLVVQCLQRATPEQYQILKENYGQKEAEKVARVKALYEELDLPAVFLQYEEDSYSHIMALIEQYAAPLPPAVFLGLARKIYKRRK
Nature of the series: Inhibition of human FPPS using IPP and GPP.

In the case of `CC(C)CCCC(C)CCCc1ccc[n+](CC(P(=O)([O-])O)P(=O)(O)O)c1` (stereo not given), the results for the EC50 in series [1] and in [4] were 1.7 mg/L and 2.4 mg/L (≈ 5.7 µM), respectively. Also, in [2], the logD is reported as -4.71. Moreover, in series [3], the GI50 at 24 h amounted to 460 µM.
Consider `CC(C)CCCC(C)CCOc1ccnc(NCC(P(=O)(O)O)P(=O)(O)O)c1` (stereo not given), for which the logD in series [2] (read-out: logD) is -2.31.
On to `CCCCCCCCCCCc1ccc[n+](CC(P(=O)([O-])O)P(=O)(O)O)c1` (stereo not given), for which the EC50 in series [1] stood at 2 mg/L. In [2], this molecule registered a logD of -4.07. Further, the GI50 at 24 h in series [3] came out at 220 µM.
With `CCCCCCCCOc1cccc(C(=O)Nc2ccc(F)cc2C(=O)O)c1`, the EC50 in [5] was 3 to 8 mg/L (≈ 7.74 to 20.6 µM); in series [6], 3 to 8 mg/L (≈ 7.74 to 20.6 µM); in series [7] it was 3 to 8 mg/L (≈ 7.74 to 20.6 µM); in series [8], above 50 mg/L; in series [9], 3 to 8 mg/L (≈ 7.74 to 20.6 µM).
As for `CC(C)CCCC(C)CCc1csc(NCC(P(=O)(O)O)P(=O)(O)O)n1` (stereo not given), the logD in series [2] (read-out: logD) is -2.36.
Molecule `CC(C)CCCC(C)CCCn1cc[n+](CC(P(=O)([O-])O)P(=O)(O)O)c1` (stereo not given) yielded a log distribution coefficient (logD) in [2] of -5.65. The GI50 at 24 h in [3] worked out at 440 µM.
`O=P([O-])(O)C(Cn1cc[n+](CCCc2ccc(F)c(F)c2)c1)P(=O)(O)O` (stereo not given): the EC50 is 38 mg/L in series [1]; above 100 mg/L in series [5]; 30 mg/L (≈ 73.1 µM) in series [7]; 2 mg/L (≈ 4.88 µM) in series [8]; above 100 mg/L in series [9]; 26 mg/L (≈ 63.4 µM) in series [4]. Also, the GI50 at 24 h in series [3] came to 600 µM.
Take `CC(C)CCCC(C)CCNc1ccc[n+](CC(P(=O)([O-])O)P(=O)(O)O)c1` (stereo not given): the GI50 at 24 h in [3] stood at 440 µM.
Turning to `CC(C)CCCC(C)CCc1cnc(NCC(P(=O)(O)O)P(=O)(O)O)s1` (stereo not given), the logD in [2] (read-out: logD) is -2.12.
With `CCCCCCCCCCOc1ccc[n+](CC(P(=O)([O-])O)P(=O)(O)O)c1` (stereo not given), in series [10], the IC50 fell in the range of 0.006 to 0.02 µM. The EC50 in series [8] was above 50 mg/L.
Take `O=P([O-])(O)C(C[n+]1ccc(-c2ccc3oc4ccccc4c3c2)cc1)P(=O)(O)O` (stereo not given): the EC50 in series [8] is above 50 mg/L.
For `CC(C)CCCC(C)CCCC(C)CCCC(C)CCOc1ccc[n+](CC(P(=O)([O-])O)P(=O)(O)O)c1` (stereo not given), in series [2] (read-out: logD), the logD is -1.85.
On to `CCCCCCCCCCOc1cccc(CC(O)(P(=O)(O)O)P(=O)(O)O)c1`, for which the IC50 was 550 µM in series [11] and 11 µM in [10].
In the case of `CC(C)CCCC(C)CCSc1ccc[n+](CC(P(=O)([O-])O)P(=O)(O)O)c1` (stereo not given), the logD in [2] was -5.09. Besides, the GI50 at 24 h in series [3] came to 510 µM.
As for `CC(C)CCCC(C)CCOc1cc(NCC(P(=O)(O)O)P(=O)(O)O)ccn1` (stereo not given), the logD in series [2] (read-out: logD) is -3.1. The GI50 at 24 h in series [3] came to 1200 µM.

Broadly, the logD is the decadic logarithm of the distribution of all forms, ionised or not, between an organic phase and buffer at a given pH. The IC50 is the concentration that inhibits the measured activity by half. A low value points to higher potency.
